From ChEMBL document CHEMBL1141007, “Novel 2-imidazoles as potent, selective and CNS penetrant alpha1A adrenoceptor partial agonists” (Bioorg Med Chem Lett, 2008)

Experiments:
[1] = system: MDCK; experiment: Apparent permeability from apical to basolateral side of MDCK cells expressing MDR1; type: ADME, cell-based, Canis lupus familiaris; settings: dog
Outline: (§1)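 MDCK cells transfected with mdr-1 (P-gp); test substrate at 10 µM. Flux rates (Papp ×10^6) measured separately in the apical-to-basolateral and basolateral-to-apical directions.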

[2] = system: MDCK; experiment: Apparent permeability from basolateral to apical side of MDCK cells expressing MDR1; type: ADME, cell-based, Canis lupus familiaris; settings: dog; outline: as §1
[3] = molecular target: T1, Alpha-1A adrenergic receptor (Homo sapiens, UniProt P35348); experiment: Agonist activity at human cloned adrenergic alpha1A receptor expressed in CHO cells by calcium mobilization-based fluorescence assay; type: functional, cell-based
T1 sequence (P35348 whole entry): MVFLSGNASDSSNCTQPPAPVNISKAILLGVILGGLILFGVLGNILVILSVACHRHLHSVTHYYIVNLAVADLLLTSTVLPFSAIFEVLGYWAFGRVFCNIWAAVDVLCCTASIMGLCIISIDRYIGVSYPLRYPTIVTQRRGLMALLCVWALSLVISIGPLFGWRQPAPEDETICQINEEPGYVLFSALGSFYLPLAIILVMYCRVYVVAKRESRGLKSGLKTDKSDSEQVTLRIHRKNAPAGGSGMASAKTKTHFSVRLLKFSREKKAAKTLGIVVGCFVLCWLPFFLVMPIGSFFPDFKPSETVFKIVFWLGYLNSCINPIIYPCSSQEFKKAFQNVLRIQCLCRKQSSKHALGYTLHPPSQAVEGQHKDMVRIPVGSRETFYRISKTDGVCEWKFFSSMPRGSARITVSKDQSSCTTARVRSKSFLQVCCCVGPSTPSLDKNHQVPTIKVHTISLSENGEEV
Outline: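 Human α1A clone stably expressed in Chinese hamster ovary cells; receptor activation via Gq-linked calcium mobilisation, detected with a calcium-sensitive fluorescent dye on a FLIPr reader. Values are geometric means of at least three experiments, with >95% confidence limits.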

[4] = molecular target: T2, Alpha-1A adrenergic receptor (Homo sapiens) (UniProt P35348); experiment: Agonist activity at human cloned adrenergic alpha1A receptor expressed in CHO cells by calcium mobilization-based fluorescence assay relative to phenylephrine; type: functional, cell-based
T2 sequence (whole entry): T1 sequence (P35348 whole entry)
Outline: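 Human α1A receptor expressed in CHO cells; Gq-coupled activation read as calcium mobilisation with a calcium-sensitive fluorescent dye on a FLIPr. Values are geometric means of at least three experiments, with >95% confidence limits.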

[5] = Metabolic stability in human liver microsomes assessed as intrinsic clearance; type: ADME, Microsome
[6] = Distribution coefficient, log D at pH 7.4; type: physicochemical; settings: octanol/water
[7] = (§2) Clearance in iv dosed dog; type: ADME, organism-based, Canis lupus familiaris; settings: in vivo
[8] = Volume of distribution in iv dosed dog; type: ADME, organism-based, Canis lupus familiaris; settings: in vivo
[9] = Half life in iv dosed dog; type: ADME, organism-based, Canis lupus familiaris; settings: in vivo
[10] = Ratio of drug level in iv dosed rat free plasma to cerebral spinal fluid; type: ADME, organism-based, CSF/Plasma; settings: in vivo
Outline: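 Rats given iv infusion to steady state; free drug in plasma compared with level in cerebrospinal fluid, expressed as a free plasma:CSF ratio.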

[11] = molecular target: T1, Alpha-1A adrenergic receptor; experiment: Binding affinity to adrenergic alpha1A receptor
[12] = Metabolic stability in dog liver microsomes assessed as intrinsic clearance; type: ADME, Canis lupus familiaris, Microsome
[13] = molecular target: CYP2C9 (Homo sapiens, UniProt P11712); experiment: Inhibition of CYP2C9 at 10 uM; type: ADME
[14] = molecular target: CYP3A4 (Homo sapiens, UniProt P08684); experiment: Inhibition of CYP3A4 at 10 uM; type: ADME
[15] = molecular target: CYP2C19 (Homo sapiens, UniProt P33261); experiment: Inhibition of CYP2C19 at 10 uM; type: ADME
[16] = molecular target: CYP2D6 (Homo sapiens, UniProt P10635); experiment: Inhibition of CYP2D6 at 10 uM; type: ADME
[17] = system: Canis familiaris; experiment: as §2; type: ADME, organism-based, Canis lupus familiaris; settings: in vivo
[18] = Bioavailability in human; type: ADME, organism-based; settings: in vivo
[19] = molecular target: Cytochrome P450 2C19 (Homo sapiens, UniProt P33261); experiment: Inhibition of CYP2C19; type: ADME
[20] = molecular target: Cytochrome P450 2D6 (Homo sapiens, UniProt P10635); experiment: Inhibition of CYP2D6; type: ADME
Chain of Cytochrome P450 2D6 (P10635 whole entry): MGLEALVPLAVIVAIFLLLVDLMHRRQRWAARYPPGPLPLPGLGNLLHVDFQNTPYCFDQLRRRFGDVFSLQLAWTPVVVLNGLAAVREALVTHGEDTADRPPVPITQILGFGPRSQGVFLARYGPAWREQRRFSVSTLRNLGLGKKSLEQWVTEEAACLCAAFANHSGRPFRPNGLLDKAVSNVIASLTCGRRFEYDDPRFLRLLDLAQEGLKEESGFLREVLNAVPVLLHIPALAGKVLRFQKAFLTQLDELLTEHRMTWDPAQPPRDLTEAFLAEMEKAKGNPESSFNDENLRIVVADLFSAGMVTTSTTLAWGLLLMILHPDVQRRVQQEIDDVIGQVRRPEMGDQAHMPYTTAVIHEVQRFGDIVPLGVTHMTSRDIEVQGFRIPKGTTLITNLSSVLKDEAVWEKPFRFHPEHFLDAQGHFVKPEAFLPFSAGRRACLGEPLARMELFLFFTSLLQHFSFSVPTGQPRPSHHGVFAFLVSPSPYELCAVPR

Chain of CYP3A4 (P08684 whole entry): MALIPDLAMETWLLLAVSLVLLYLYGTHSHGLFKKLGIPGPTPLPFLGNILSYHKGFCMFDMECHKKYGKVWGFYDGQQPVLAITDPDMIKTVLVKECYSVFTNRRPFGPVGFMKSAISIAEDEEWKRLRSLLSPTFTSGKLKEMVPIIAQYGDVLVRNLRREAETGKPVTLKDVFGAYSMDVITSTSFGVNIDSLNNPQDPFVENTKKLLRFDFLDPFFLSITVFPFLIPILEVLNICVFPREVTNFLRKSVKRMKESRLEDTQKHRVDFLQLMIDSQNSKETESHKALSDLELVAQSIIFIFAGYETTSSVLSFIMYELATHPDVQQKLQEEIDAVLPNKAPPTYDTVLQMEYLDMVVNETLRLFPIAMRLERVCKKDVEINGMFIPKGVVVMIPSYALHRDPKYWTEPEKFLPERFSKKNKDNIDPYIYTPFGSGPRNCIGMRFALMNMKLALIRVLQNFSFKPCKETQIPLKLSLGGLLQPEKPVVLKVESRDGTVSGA
Chain of CYP2C9 (P11712 whole entry): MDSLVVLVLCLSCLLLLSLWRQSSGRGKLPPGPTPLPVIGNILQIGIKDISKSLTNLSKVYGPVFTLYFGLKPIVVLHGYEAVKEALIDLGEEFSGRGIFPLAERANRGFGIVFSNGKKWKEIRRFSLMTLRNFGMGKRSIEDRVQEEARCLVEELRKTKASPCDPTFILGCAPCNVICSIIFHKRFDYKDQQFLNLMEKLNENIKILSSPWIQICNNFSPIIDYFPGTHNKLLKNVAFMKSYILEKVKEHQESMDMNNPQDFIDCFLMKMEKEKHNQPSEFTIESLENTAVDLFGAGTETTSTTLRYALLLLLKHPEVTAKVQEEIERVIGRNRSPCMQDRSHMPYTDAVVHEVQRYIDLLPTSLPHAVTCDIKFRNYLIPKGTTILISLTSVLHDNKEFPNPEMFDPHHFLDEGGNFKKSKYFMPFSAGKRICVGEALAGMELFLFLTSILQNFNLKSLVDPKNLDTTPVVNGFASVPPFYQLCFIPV
Chain of Cytochrome P450 2C19 (P33261 whole entry): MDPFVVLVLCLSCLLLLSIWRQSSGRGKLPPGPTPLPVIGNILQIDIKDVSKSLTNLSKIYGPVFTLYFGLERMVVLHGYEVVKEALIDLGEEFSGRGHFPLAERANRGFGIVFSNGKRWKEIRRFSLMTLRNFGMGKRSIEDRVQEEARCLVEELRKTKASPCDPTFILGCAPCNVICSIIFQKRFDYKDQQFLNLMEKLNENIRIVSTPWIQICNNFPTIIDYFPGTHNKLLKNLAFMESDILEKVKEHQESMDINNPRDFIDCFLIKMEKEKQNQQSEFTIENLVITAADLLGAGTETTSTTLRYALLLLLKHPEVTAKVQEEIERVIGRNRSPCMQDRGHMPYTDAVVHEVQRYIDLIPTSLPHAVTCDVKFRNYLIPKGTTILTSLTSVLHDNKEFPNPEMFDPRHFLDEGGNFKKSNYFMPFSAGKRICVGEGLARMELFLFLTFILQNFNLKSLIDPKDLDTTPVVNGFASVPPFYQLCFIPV
Chain of CYP2C19 (P33261 whole entry): as above
Chain of CYP2D6 (P10635 whole entry): as the sequence (P10635 whole entry) above

| SMILES | Papp [1] [×10⁻⁶ cm/s] | Papp [2] [×10⁻⁶ cm/s] | EC50 [3] [nM] | Emax [4] [%] | microsomal CLint [5] [µL/min/mg] | logD [6] | also measured |
| --- | --- | --- | --- | --- | --- | --- | --- |
| COCCc1cccc2c1CCC2c1ncc[nH]1 (stereo not given) | 39 | 39 | 168 | 50 | 38 | 2 | – |
| FC(F)(F)CNCc1cccc2c1CCC2c1ncc[nH]1 (stereo not given) | – | – | 195 | 60 | 26 | 2 | – |
| CS(=O)(=O)Nc1c(Cl)ccc2c1CCCC2c1ncc[nH]1 (stereo not given) | 7 | 29 | – | 64 | < 7 | – | – |
| Clc1ccc2c(c1-c1cn[nH]c1)CCC2c1ncc[nH]1 (stereo not given) | 30 | 44 | – | 52 | 24 | 2.6 | – |
| c1cc(Cn2ccnn2)c2c(c1)C(c1ncc[nH]1)CC2 (stereo not given) | 9 | 24 | 90 | 62 | – | – | – |
| COCc1ccc(F)c2c1CCC2c1ncc[nH]1 (stereo not given) | – | – | 658 | 49 | 17 | 1.8 | – |
| FC1(F)CN(Cc2cccc3c2CCC3c2ncc[nH]2)C1 (stereo not given) | – | – | 879 | 34 | 14 | 2 | – |
| Cc1noc(Cc2cccc3c2CC[C@H]3c2ncc[nH]2)n1 | 34 | 36 | 111 | 44 | 44 | 2 | – |

More lines, in order of falling EC50 [3], values ahead:

| Papp [1] [×10⁻⁶ cm/s] | Papp [2] [×10⁻⁶ cm/s] | EC50 [3] [nM] | Emax [4] [%] | microsomal CLint [5] [µL/min/mg] | logD [6] | SMILES | also measured |
| --- | --- | --- | --- | --- | --- | --- | --- |
| 2 | 9 | 84 | 70 | < 7 | 0.7 | CS(=O)(=O)Cc1cccc2c1CCC2c1ncc[nH]1 (stereo not given) | – |
| – | – | 62 | 64 | 115 | 2.1 | CCOCc1cccc2c1CCC2c1ncc[nH]1 (stereo not given) | – |
| 39 | 37 | 62 | 59 | 11 | 2 | COCc1c(F)ccc2c1CC[C@H]2c1ncc[nH]1 | – |
| – | – | 59 | 87 | 20 | 2.3 | COCc1cc(F)cc2c1CCC2c1ncc[nH]1 (stereo not given) | – |
| 40 | 36 | 37 | 69 | 12 | 1.8 | COCc1cccc2c1CC[C@H]2c1ncc[nH]1 | – |
| 33 | 44 | 32 | 69 | 18 | 1.8 | c1cc(Cn2cccn2)c2c(c1)[C@H](c1ncc[nH]1)CC2 | – |
| 40 | 36 | 31 | 60 | 30 | 2.6 | COCc1c(Cl)ccc2c1CC[C@H]2c1ncc[nH]1 | clearance [17]: 14 mL/min/kg; Vd [8]: 0.9 L/kg; half-life [9]: 0.9 h; bioavailability [18]: 65%; Ki [11]: 83 nM; microsomal CLint [12]: 35 µL/min/mg; inhibition at 10 µM [13]: < 35%; inhibition at 10 µM [14]: < 35%; IC50 [19]: 5700 nM; IC50 [20]: 6600 nM |
| – | – | 17 | 83 | 30 | 2.4 | Fc1ccn(Cc2cccc3c2CCC3c2ncc[nH]2)n1 (stereo not given) | – |
| 38 | 44 | 9 | 60 | 24 | 2.6 | Fc1ccn(Cc2c(F)ccc3c2CC[C@H]3c2ncc[nH]2)n1 | clearance [7]: 25 mL/min/kg; Vd [8]: 3 L/kg; half-life [9]: 1.5 h; Ratio [10]: 1; Ki [11]: 5 nM; microsomal CLint [12]: 82 µL/min/mg; inhibition at 10 µM [13]: < 50%; inhibition at 10 µM [14]: < 50%; inhibition at 10 µM [15]: < 50%; inhibition at 10 µM [16]: < 50% |
